# Rows were chosen to be rich in hits. Some 3.7% of all compounds tested hit in one or more screens of this group.
# KCNK9 block = human KCNK9 channel inhibition; Q9NPC2; HEK293 KCNK9, FluxOR thallium flux fluorescence; stronger effect = lower value; B-score at 10 µM; hit rate 1.2% among 310,000; AID 488922;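 active = ratio B-score over 3 SD below the library mean, with starting fluorescence within 5 SD of its mean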;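 also: negative B-score means less thallium flux so channel inhibition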
# Target sequence (Q9NPC2 whole entry, looked up): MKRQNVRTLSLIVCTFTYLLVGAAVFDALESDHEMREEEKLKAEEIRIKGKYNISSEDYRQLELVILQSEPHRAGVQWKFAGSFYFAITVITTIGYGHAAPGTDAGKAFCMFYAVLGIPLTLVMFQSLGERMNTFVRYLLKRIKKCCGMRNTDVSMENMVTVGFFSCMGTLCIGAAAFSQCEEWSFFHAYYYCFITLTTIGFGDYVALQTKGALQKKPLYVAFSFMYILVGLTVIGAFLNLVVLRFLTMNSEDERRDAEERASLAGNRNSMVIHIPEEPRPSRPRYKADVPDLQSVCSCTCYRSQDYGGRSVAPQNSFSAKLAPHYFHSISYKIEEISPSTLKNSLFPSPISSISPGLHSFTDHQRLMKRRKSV
# hERG protect = hERG (human) protection from proarrhythmic block. CHO-hERG, FluxOR thallium flux, dofetilide IC70 present. activation (rescue from dofetilide block), less the hit threshold, % at 10 µM. hit rate 0.51% among 310,000;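 active = activation above the mean of controls blocked by dofetilide plus 5 SD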;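 also: thallium influx through hERG after potassium depolarization seen as dye fluorescence rise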
# KCNQ1 act = potentiates or activates the human KCNQ1 potassium channel | P51787 | CHO-K1 KCNQ1, thallium flux FluxOR fluorescence; stronger effect = higher value | B-score at 10 µM | hit rate 0.35% among 310,000 | AID 2648;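 active = fluorescence ratio B-score, a plate-corrected score, at least three library SD, with initial intensity B-score within 5 SD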
#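 System: Stable KCNQ1 CHO-K1 line | Incubation: 90 min dye loading and 20 min compound exposure, both at room temperature | Measure: Ratio B score | Medium: Assay buffer for compound exposure, DMSO matched across wells | Compound dosing: Single-concentration screen | Probe or stimulus: K+/Tl+ depolarizing stimulus | Measured by: Kinetic FluxOR fluorescence, 10 s baseline plus 110 s post-stimulus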
# Kir21 inh = Kir2.1 (mouse) channel inhibition. AID 1672. B-score at 10 µM. HEK293-Kir2.1, FluxOR thallium flux fluorescence; stronger effect = lower value. hit rate 0.85% among 310,000;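 active = fluorescence ratio B-score at or below minus 3 SD of library scores, with starting-brightness B-score within 2 SD, cut at about -4.2 in these data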;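 also: channel flux triggered by added potassium and thallium sulfate stimulus; B-score of peak minus minimum fluorescence over baseline after thallium stimulus; more negative B-score means stronger Kir2.1 block with less thallium influx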
# KCNK3 block = human KCNK3 channel inhibition, primary screen; O14649; CHO-KCNK3 thallium flux, FluxOR fluorescence; stronger effect = lower value; B-score at 10 µM; hit rate 0.84% among 340,000; AID 602410;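 active = B-score under library mean minus 4 SD, starting fluorescence ratio at most library mean plus 5 SD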;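 also: more negative B-score means stronger inhibition of thallium flux through KCNK3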
# KCNQ1 block = blocks the human KCNQ1 potassium channel. P51787. CHO-K1 KCNQ1, FluxOR thallium flux fluorescence; stronger effect = higher value. B-score at 10 µM. hit rate 1.3% among 310,000. AID 2642;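 active = compounds whose thallium flux B-score, printed positive for inhibition, exceeds three library SD while starting fluorescence stays within three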;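 also: channel opened by potassium depolarization with thallium stimulus after 20 min compound exposure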
# Hits are given with their value; – = inactive; · = not tested or not shown.
SMILES,KCNK9 block,hERG protect,KCNQ1 act,Kir21 inh,KCNK3 block,KCNQ1 block
CC(C)CCn1nnnc1CN1CCN(C(c2ccccc2)c2ccccc2)CC1,–,–,–,–,–,–
O=C(Nc1cccnc1Cl)c1cccnc1Cl,–,–,–,–,–,–
CC(c1nnnn1C1CCCCC1)N(Cc1ccccc1)Cc1cccnc1 (centres undefined),–,–,–,–,–,–
Cc1cccc(NC(=O)c2ccccn2)c1C,–,–,–,–,–,–
CCN(CC(=O)NC1CCS(=O)(=O)C1)S(=O)(=O)c1ccc(Br)cc1 (centres undefined),·,·,·,·,–,·
COc1ccc(S(=O)(=O)N2CCN(C(=O)C3CC(=O)N(c4ccccc4F)C3)CC2)cc1OC (centres undefined),·,·,·,·,–,·
Cc1ccc(CN2CCN(/N=C/c3cc(Br)ccc3F)CC2)cc1,–,–,–,–,–,–
CC(C)(C)c1cc(C(=O)NNc2ccc(OC(F)(F)F)cc2)n(Cc2ccccc2)n1,-8,–,–,–,–,–
COc1ccccc1OCc1nn[nH]n1,–,–,–,–,–,–
O=C1CNC(=S)N1C1CCCCCC1,–,–,–,-5.6,–,–
CCOc1ccc(-n2cc(C(=O)c3cc(Cl)ccc3O)cc(C#N)c2=O)cc1,–,–,–,–,–,8
Cc1ccc(S(=O)(=O)N2CCN(C(=O)CN3C(=O)c4ccc([N+](=O)[O-])cc4C3=O)CC2)cc1C,·,·,·,·,–,·
Cn1cc(CN2CCC(O)CC2)c(-c2ccc(Oc3ccccc3)cc2)n1,–,–,–,–,–,–
Cc1ccc(S(=O)(=O)N(C)c2ccc(OC(=O)c3cccs3)cc2)cc1,·,·,·,·,-9.5,·
CCOc1ccc2nc(N3CCCCCC3)sc2c1,–,–,–,–,–,–
Cc1cccc2sc(NC(=O)C3CCN(S(=O)(=O)c4cc([N+](=O)[O-])ccc4Cl)CC3)nc12,–,–,–,–,–,11
COc1ccc(NC(=S)NNc2ccc(C(=O)O)cc2)cc1,–,–,–,–,–,–
C=CCn1c(O)c(N=NC(=S)Nc2cccc(OC)c2)c2ccccc21,–,25,8,–,–,–
O=C(CC(=O)N/N=C/c1c(Cl)cccc1Cl)NCc1cccnc1,–,–,–,–,–,–
CC1CCc2c(sc3nc(C4CC4)nc(N4CCN(C(=O)c5ccco5)CC4)c23)C1 (centres undefined),–,–,–,–,–,6
COc1ccc(N=c2oc3cc(O)ccc3cc2C(=O)Nc2ccccn2)cc1OC,-6.8,–,–,–,–,9
O=C(Cc1cccs1)Nc1ccccc1F,–,–,–,–,–,–
COc1ccc(NC(=O)N(C)C[C@H]2Oc3ccc(NS(=O)(=O)c4c(C)noc4C)cc3C(=O)N([C@H](C)CO)C[C@@H]2C)cc1,·,·,·,·,–,·
OC(CN1CCN(c2ccccc2)CC1)Cn1c2ccccc2c2ccccc21 (centres undefined),–,–,–,–,–,–
Cc1c(NC(=O)Nc2cc(F)c(F)cc2Cl)c(=O)n(-c2ccccc2)n1C,–,–,–,–,–,–
SMILES,KCNK9 block,hERG protect,KCNQ1 act,Kir21 inh,KCNK3 block,KCNQ1 block
CN1CCN(CC(O)(c2ccc(Cl)cc2)c2ccc(Cl)cc2)CC1,–,–,–,-8.8,–,–
O=C(NCCCN1CCc2ccccc2C1)Nc1ccc(Cl)cc1,–,–,–,-4.7,–,–
CCOc1ccc(NC(=O)Nc2cccc(C(=O)O)c2)cc1,–,–,–,–,–,–
CSC(=S)N/N=C(\C)c1ccc(Br)cc1,–,–,41,–,–,–
COc1ccc(-n2c(=S)[nH]c3ccccc3c2=S)cc1,–,–,16,–,–,–
O=C(CSc1nc(C(F)(F)F)cc(=O)[nH]1)N1CCC(Cc2ccccc2)CC1,–,–,–,–,–,6
Cc1ccc(C(C)C)cc1OCC(=O)Nc1ccc(-n2cnnn2)cc1,·,·,·,·,–,·
CCCOc1ccc(-c2nc(OC)c3ccccc3n2)cc1,-6.6,–,–,–,–,–
Fc1ccc(-n2c(Cc3cccs3)n[nH]c2=S)cc1Cl,–,–,–,-4.2,–,–
COc1cc2nc(Nc3ccc(F)cc3)nc(N)c2cc1OC,–,–,–,-5.9,–,–
CCN(C(=O)COC(=O)CCC(=O)c1ccc(C)cc1)c1c(N)n(Cc2ccccc2)c(=O)[nH]c1=O,·,·,·,·,–,·
O=C(O)Cc1cc(C(=O)Nc2ccc(Br)cc2)sc1-c1ccccc1,–,–,–,–,·,–
O=S(=O)([O-])C(c1ccccc1)[n+]1ccccc1 (centres undefined),–,–,–,–,–,–
C=CCN(CC=C)C(=S)NC(=O)/C=C/c1ccccc1,–,–,–,–,–,–
Cc1cc(C)cc(NC(=O)c2cc(C)n(Cc3cccs3)c2C)c1,–,–,–,–,–,–
O=C(NCc1ccccc1C(F)(F)F)C1CC(c2cc(C(F)(F)F)cc(C(F)(F)F)c2)=NO1 (centres undefined),–,–,–,–,–,6
CCn1c2ccccc2c2cc(NC(=O)c3coc(=O)c(Br)c3)ccc21,-8.81,–,–,–,·,–
Fc1ccc(NC(=S)Nc2ccc(F)c(Cl)c2)cc1Cl,-6.7,–,–,-5.43,-9.17,13
NC(=O)C1=C[C@H](c2ccc(C(F)(F)F)cc2)C[C@H](OCc2ccc(CO)cc2)O1,–,–,–,-4.8,–,–
CC1=NN(c2ccccc2)C(=O)/C1=C/c1c(O)n(-c2ccc(F)c(Cl)c2)[nH]c1=O,–,–,12,–,·,–
COC(=O)c1cc2ccsc2n1Cc1nc(-c2cccc(Cl)c2)oc1C,-7.3,–,–,–,–,–
CN1CCCC1CCNC1C2CC3CC(C2)CC1C3 (centres undefined),–,–,–,-4.68,–,–
Oc1ccccc1-c1nc(N2CCCC2)c2ccccc2n1,–,–,–,–,–,–
C#CCSc1nnc(C)c(C)n1,–,–,–,–,–,–
Cc1cccc(C(=O)NC(=S)N2CCc3ccccc3C2)c1,–,21,13,–,–,–
CCOC(=O)c1cc(NC(=O)c2cccs2)ccc1N1CCOCC1,–,4.7,–,–,–,–
COC(=O)c1cn(C(=O)c2ccccc2Cl)c2ccccc12,–,–,–,–,–,–

# Screening results (PubChem BioAssay)
